Source: PubChem BioAssay AID652163 (Broad Institute, 2013)
Among all 360,000 compounds or so, about 500 (0.14%) were called active. This is one part of a sample in which actives are shown more often than they occur. Unmarked numbers belong to inactive results.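 How the source made its calls: active means mean inhibition of at least 70% across replicates, with every replicate also reaching that level; inconclusive means mean inhibition reaches 70% but some replicates fall short; inactive means mean inhibition below 70%.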

What follows are compounds tested against Protein S100-A4 (Homo sapiens) (UniProt P26447) (assay: human S100A4 protein-peptide interaction blockers – biochemical, fluorescence polarization, TAMRA-MyoIIA peptide, primary screen (AID 652163)). Details: at 10.7 µM, stronger effect = higher value.
Procedure, shortened: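 Material: S100A4 monomer protein / Buffer or medium: 50 mM HEPES pH 7.2, 10 mM CaCl2, 100 mM KCl / Times: 5 min incubation before reading / Benchmarks: neutral control DMSO, positive control TFP / Reagent: labelled myosin peptide probe, 5 nM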

Sequence of Protein S100-A4 (Homo sapiens) (P26447 whole entry, looked up): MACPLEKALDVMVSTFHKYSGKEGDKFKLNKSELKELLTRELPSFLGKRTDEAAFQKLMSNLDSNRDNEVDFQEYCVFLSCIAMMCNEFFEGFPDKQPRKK

Compared with `O=C(C[C@H]1C=C[C@H](NC(=O)NC2CCCCC2)[C@H](CO)O1)NCc1ccccc1`, `O=C(C[C@H]1C[C@H]2c3cc(NC(=O)Nc4ccccc4)ccc3O[C@H]2[C@H](CO)O1)NC1CCCC1` is lower in inhibition: 11.3% for the first, -3.39% for the second.

Compared with `C[C@@H]1CN([C@@H](C)CO)C(=O)c2cc(NS(C)(=O)=O)ccc2O[C@@H]1CN(C)C(=O)Nc1ccccc1`, `C[C@@H]1CCCCO[C@H](CN(C)C(=O)Nc2ccc3c(c2)OCO3)[C@H](C)CN([C@H](C)CO)C(=O)c2cc(NS(C)(=O)=O)ccc2O1` is higher in inhibition: -7.83% for the first, -0.157% for the second.

First: C[C@@H]1CCCCO[C@@H](CN(C)C(=O)C2CCCCC2)[C@@H](C)CN([C@H](C)CO)C(=O)c2cc(NC(=O)c3ccccc3)ccc2O1
Second: CC(C)NC(=O)Nc1ccc2c(c1)C(=O)N([C@@H](C)CO)C[C@@H](C)[C@H](CN(C)C(=O)Cc1ccccc1)OCCCC[C@H](C)O2
The inhibition of the first is higher: 5.47% for the first, 2.76% for the second.

Going from `Cc1ccccc1-c1ccc2c(c1)O[C@@H](CN(C)C(=O)Nc1ccc(F)cc1)[C@H](C)CN([C@@H](C)CO)S2(=O)=O` to `C[C@H]1CN([C@@H](C)CO)C(=O)c2cccc(NC(=O)Nc3ccccc3)c2O[C@@H]1CN(C)C(=O)Nc1cccc2ccccc12`, the inhibition rises from -6.84% to 8.48%.

First: C[C@H]1CN([C@@H](C)CO)C(=O)c2cc(-c3cccc(F)c3)cnc2O[C@@H]1CN(C)C(=O)c1ccccn1
Second: C[C@H]1CN([C@@H](C)CO)C(=O)c2cc(C#CC3CCCC3)cnc2O[C@H]1CN(C)C(=O)c1ccncc1
The inhibition of the first is lower: 1.67% for the first, 11.5% for the second.

Compared with `COc1cccc(CC2(CO)CCCN(CC3=Cc4cc(OC)ccc4OC3)C2)c1` (stereo not given), `COc1cccc(C(=O)Nc2ccc3c(c2)OC[C@H](C)NC[C@H](C)[C@H](OC)CN(C)C3=O)c1` is higher in inhibition: -14.5% for the first, -5.1% for the second.

Compared with `CN1c2ccc([N+](=O)[O-])cc2C(C)(C)C12C=Cc1cc(C(=O)O)ccc1O2` (stereo not given), `CN1c2ccc(-c3cccc(F)c3)cc2[C@H]2[C@H](CCN2C(=O)c2cccc(F)c2)[C@H]1CO` is higher in inhibition: -14.5% for the first, -3.81% for the second.

Going from `CN(C)CC(=O)N[C@H]1CC[C@@H](CCNC(=O)C2CCCC2)O[C@@H]1CO` to `CN(C)C(=O)C[C@H]1C[C@@H]2c3cc(NC(=O)NC4CCCCC4)ccc3O[C@@H]2[C@@H](CO)O1`, the inhibition rises from 4.07% to 12.2%.

Going from `C[C@@H]1CN([C@H](C)CO)C(=O)Cc2cc(NS(=O)(=O)c3ccc(Cl)cc3)ccc2O[C@@H]1CN(C)C` to `C[C@@H]1CN([C@@H](C)CO)C(=O)Cc2cc(NS(C)(=O)=O)ccc2O[C@@H]1CN(C)Cc1ccc2c(c1)OCO2`, the inhibition falls from -3.76% to -41.9%.

Going from `COC(=O)C(CC#Cc1ccc2c(c1)[C@]1(C(=O)N2)[C@H](c2ccccc2OCCO)N2[C@H](c3ccccc3)[C@H](c3ccccc3)OC(=O)[C@H]2[C@@H]1C(N)=O)C(=O)OC` to `C[C@@H]1CCCCO[C@H](CN(C)C(=O)c2ccccc2)[C@H](C)CN([C@@H](C)CO)C(=O)c2cc(NC(=O)Nc3ccc4c(c3)OCO4)ccc2O1`, the inhibition rises from -5.68% to -5.3%.

Compared with `O=C(C[C@H]1CC[C@@H]2[C@H](COC[C@H](O)CN2CCC(F)(F)F)O1)NCC1CC1`, `Cn1cnc(S(=O)(=O)N2C[C@@H](O)COC[C@@H]3O[C@H](CC(=O)NC4CCC4)CC[C@H]32)c1` is higher in inhibition: -3.95% for the first, 0.326% for the second.

First: Cn1cnc(S(=O)(=O)N2C[C@H](O)COC[C@@H]3O[C@H](CC(=O)NC4Cc5ccccc5C4)CC[C@H]32)c1
Second: O=C(C[C@H]1CC[C@H]2[C@@H](COC[C@@H](O)CN2C(=O)Nc2ccc(C(F)(F)F)cc2)O1)NC1Cc2ccccc2C1
The inhibition of the first is lower: 2.44% for the first, 9.1% for the second.

Going from `C[C@H]1CN([C@@H](C)CO)C(=O)c2cccc(NC(=O)c3cnccn3)c2O[C@H]1CN(C)S(=O)(=O)c1cn(C)cn1` to `C[C@@H]1CN([C@@H](C)CO)C(=O)c2cc(NS(=O)(=O)c3cn(C)cn3)ccc2O[C@@H]1CN(C)C(=O)NC1CCCCC1`, the inhibition rises from 2.47% to 12.5%.

Compared with `COCCNC(=O)[C@H]1[C@H](CO)[C@H]2Cn3c(ccc(-c4ccccc4F)c3=O)[C@H]2N1C(=O)C1CCC1`, `CN(C)C(=O)[C@@H]1[C@@H](CO)[C@@H]2Cn3c(ccc(-c4ccccc4F)c3=O)[C@@H]2N1C(=O)C1CC1` is lower in inhibition: -0.238% for the first, -4.07% for the second.

Compared with `COc1ccc(CN(C)C[C@H]2Oc3c(NS(=O)(=O)c4ccc(C)cc4)cccc3C(=O)N([C@@H](C)CO)C[C@@H]2C)cc1`, `Cc1noc(C)c1S(=O)(=O)N(C)C[C@@H]1OCCCC[C@@H](C)Oc2ccc(NS(=O)(=O)c3ccccc3)cc2C(=O)N([C@H](C)CO)C[C@@H]1C` is lower in inhibition: -5.34% for the first, -6.41% for the second.

Going from `CNC(=O)C[C@H]1CC[C@@H]2[C@H](COc3ccc(NC(=O)Nc4ccc(F)c(F)c4)cc3C(=O)N2C)O1` to `CO[C@H]1CN(C)C(=O)c2cc(NC(=O)C3CC3)ccc2OC[C@H](C)N(Cc2ccccc2)C[C@H]1C`, the inhibition rises from -1.52% to 3.65%.

Going from `O=C(N[C@@H]1CC[C@@H](CC(=O)N2CCc3ccccc3C2)O[C@@H]1CO)C1CCOCC1` to `CN1CCN(C(=O)C[C@H]2CC[C@H]3[C@@H](COC[C@H](O)CN3C(=O)c3ccc(F)cc3)O2)CC1`, the inhibition falls from 13.9% to -6.97%.

Going from `O=C(C[C@@H]1CC[C@@H]2[C@H](COC[C@H](O)CN2C(=O)c2ccc3c(c2)OCO3)O1)NC1CCCC1` to `C[C@H](CO)N1C[C@H](C)[C@@H](CN(C)C(=O)NC2CCCCC2)Oc2ccc(NC(=O)c3ccncc3)cc2CC1=O`, the inhibition falls from 6.17% to 5.06%.

Going from `CC(C)NC(=O)N(C)C[C@@H]1Oc2ccc(NC(=O)C3CCCCC3)cc2CC(=O)N([C@H](C)CO)C[C@@H]1C` to `Cc1noc(C)c1NC(=O)Nc1ccc2c(c1)C(=O)N([C@H](C)CO)C[C@H](C)[C@@H](CN(C)S(C)(=O)=O)OCCCC[C@H](C)O2`, the inhibition rises from 1.64% to 7.29%.

Going from `Cn1c(=O)n(C)c2cc(S(=O)(=O)Nc3ccc(F)cc3)ccc21` to `CCCC(=O)N1CC2(C1)CN(C(=O)Nc1cccc(F)c1)[C@@H](CO)c1c2c2ccc(OC)cc2n1C`, the inhibition rises from 0.871% to 14.3%.

Compared with `CCn1c(=S)[nH]c2cc(S(=O)(=O)N3CCOCC3)ccc21`, `CCCNC(=O)N1C[C@H](C)[C@@H](OC)CN(C)C(=O)c2ccc(NS(=O)(=O)CC(F)(F)F)cc2OC[C@@H]1C` is lower in inhibition: -2.43% for the first, -4.41% for the second.

Going from `COC(=O)c1c(NC(=O)CSc2nncs2)sc2c1CCCCC2` to `COC(=O)c1c(NC(=O)C2CC(C)=C(C)CC2C(=O)O)sc2c1CCCCC2` (stereo not given), the inhibition falls from -2.13% to -3.38%.

First: Cc1noc(C)c1S(=O)(=O)Nc1ccc2c(c1)C(=O)N([C@@H](C)CO)C[C@@H](C)[C@@H](CN(C)S(=O)(=O)c1ccccc1)OCCCC[C@H](C)O2
Second: Cc1noc(C)c1NC(=O)Nc1ccc2c(c1)C(=O)N([C@H](C)CO)C[C@@H](C)[C@H](CN(C)S(=O)(=O)c1ccc(Cl)cc1)OCCCC[C@H](C)O2
The inhibition of the first is lower: -42.8% for the first, -9.02% for the second.

Going from `CCCC(=O)Nc1ccc2c(c1)OC[C@H](C)N(CCC(F)(F)F)C[C@@H](C)[C@H](OC)CN(C)C2=O` to `COc1ccccc1-c1cnc2c(c1)C(=O)N([C@H](C)CO)C[C@H](C)[C@@H](CN(C)CC1CCOCC1)O2`, the inhibition rises from -10.8% to -8.2%.

Going from `CN1c2ccc(-c3ccccc3)cc2[C@@H]2[C@@H](CCN2C(=O)c2ccncc2)[C@@H]1CO` to `N#C[C@@H]1[C@@H](c2ccccc2)[C@@H](CO)N1C(=O)c1cc(Cl)cc(Cl)c1`, the inhibition rises from 0.924% to 3%.

Compared with `O=C(NCC1CC1)[C@@H]1[C@@H](CO)[C@@H]2Cn3c(ccc(-c4ccncc4)c3=O)[C@H]1N2Cc1nccs1`, `O=C([C@@H]1[C@@H](CO)[C@@H]2Cn3c(ccc(-c4ccccc4F)c3=O)[C@H]1N2C(=O)C1CCC1)N1CCCCC1` is lower in inhibition: 5.95% for the first, 3.88% for the second.

`COc1ccc2c(c1)C=CC1(O2)N(CCO)c2ccccc2C1(C)C` (stereo not given) was tested, and the inhibition was 97.1% (active).
`Cn1cnc(S(=O)(=O)N2C[C@H](O)COC[C@@H]3O[C@H](CC(=O)NC4CCCC4)CC[C@H]32)c1` was tested, and the inhibition was 126% (active).
For `CNS(=O)(=O)c1ccc2c(c1)[nH]c(=S)n2C`, the inhibition was 82.4% (active).
In the case of `Cc1noc(C)c1S(=O)(=O)N(C)C[C@H]1OCCCC[C@H](C)Oc2ccc(NS(=O)(=O)c3ccccc3)cc2C(=O)N([C@H](C)CO)C[C@@H]1C`, the inhibition is reported as 106% (active).
For `C[C@@H]1CCCCO[C@@H](CN(C)C(=O)Cc2ccccc2)[C@H](C)CN([C@@H](C)CO)C(=O)c2cc(NC(=O)Nc3ccc4c(c3)OCO4)ccc2O1`, the inhibition was 121% (active).
For `Cc1noc(C)c1NC(=O)Nc1ccc2c(c1)C(=O)N([C@H](C)CO)C[C@@H](C)[C@@H](CN(C)S(=O)(=O)c1ccc(Cl)cc1)OCCCC[C@H](C)O2`, the inhibition was 108% (active).
With `CN1c2ccc(-c3ccccc3)cc2[C@@H]2[C@@H](CCN2C(=O)c2ccccc2)[C@H]1CO` the inhibition was 80% (active).
`CCCN1[C@H](C(=O)N2CCCCC2)[C@@H](CO)[C@@H]2Cn3c(ccc(-c4ccccc4F)c3=O)[C@@H]21` was tested, and the inhibition was 89.8% (active).
